# GASC1 inh – blocks human GASC-1 (KDM4C) demethylase activity; Q9H3R0; GST-KDM4C 2-372, H3K9me3 peptide, LANCE TR-FRET; inhibition, % at 12.5 µM; 0.15% of 96,000 active;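 active = mean replicate inhibition above about 25%, with at least 55% of replicates also reaching it, limit read from the data, passing the limit was not always enough; inconclusive = only one of those two conditions met; inactive = neither condition met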
#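 Material: N-terminal GST-fused human GASC-1 (KDM4C) fragment, residues 2-372. Input: 10 nM enzyme. Incubation: enzyme reaction 30 min, then detection 60 min, both room temperature. Doses: one test concentration per compound. Read-out basis: inhibition from TR-FRET ratio decrease. Detection: LANCE TR-FRET, excitation 340 nm, emissions 618 and 671 nm.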
# Pf Dd2 growth – inhibitors of Plasmodium falciparum Dd2 growth. activity change, % at 10 µM. AID 1159554. 2.3% of 94,000 active. P. falciparum Dd2 growth, SYBR Green, 72 h; hits give low values; in the data active = activity change below about -80%; inconclusive = no clear call, values can overlap the other calls
# T cruzi growth-1 – T. cruzi proliferation inhibition; T. cruzi beta-gal in NIH3T3, GalScreen luminescence, 90 h; inhibition, % at 8.34 µM; 5.9% of 77,000 active; AID 624255;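 active = mean inhibition above about 93%, with at least 55% of replicates each passing it, limit read from the data, passing the limit was not always enough; inconclusive = only one of those two conditions holds; inactive = neither condition holds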
# IDH1 R132H inh – IDH1 R132H (human) inhibition; 0.18% of 70,000 active; AID 624101; inhibition, % at 10 µM; IDH1 R132H reductase, diaphorase/resazurin fluorescence, 60 min; O75874; in the data active = inhibition above about 34%; inconclusive = no clear call, values can overlap the other calls; inactive = below about 11%;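 also: 0% = DMSO and 100% = no enzyme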
# Target sequence (O75874 whole entry R132H): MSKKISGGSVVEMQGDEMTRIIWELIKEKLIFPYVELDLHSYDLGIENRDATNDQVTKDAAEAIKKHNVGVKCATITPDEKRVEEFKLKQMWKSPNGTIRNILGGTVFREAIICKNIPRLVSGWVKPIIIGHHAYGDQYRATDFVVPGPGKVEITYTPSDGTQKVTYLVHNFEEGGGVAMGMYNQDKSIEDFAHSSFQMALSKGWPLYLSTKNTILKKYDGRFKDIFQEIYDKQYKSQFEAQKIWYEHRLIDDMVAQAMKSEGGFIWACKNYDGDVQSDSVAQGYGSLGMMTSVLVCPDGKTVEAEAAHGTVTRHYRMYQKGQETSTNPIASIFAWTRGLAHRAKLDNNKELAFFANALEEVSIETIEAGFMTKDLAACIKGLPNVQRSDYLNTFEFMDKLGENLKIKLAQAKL
# T cruzi growth-2 – Trypanosoma cruzi proliferation inhibition. 72% of 5,600 active. inhibition, % at 8.35 µM. T. cruzi beta-gal in NIH3T3, GalScreen luminescence, 90 h. AID 651739. shares compounds with T cruzi growth-1;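 active = mean replicate inhibition above about 95% and at least 55% of replicates individually reaching it, limit read from the data; inconclusive = only one of the two criteria is met; inactive = neither criterion is met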
# T cruzi growth-3 – inhibitors of T. cruzi proliferation; shares compounds with T cruzi growth-1; T. cruzi beta-gal in NIH3T3, GalScreen luminescence, 90 h; inhibition, % at 2.09 µM; 21% of 5,600 active; AID 651740;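 active = mean inhibition above about 95%, with at least 55% of replicates also reaching it, limit read from the data; inconclusive = meets just one of the two conditions; inactive = meets neither condition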;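 also: plate controls were neutral control median for no effect and positive control median for full effect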
# 3T3 cytotox – NIH/3T3 (mouse) viability loss | shares compounds with T cruzi growth-1 | NIH/3T3 viability, CellTiter-Glo ATP luminescence, 90 h | cytotoxicity (signal decrease), % at 8.35 µM | 14% of 5,600 active | AID 651742;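 active = mean signal decrease across replicates above about 35% based on untreated-well scatter, with enough replicates individually passing, limit read from the data; inconclusive = no rule stated though some were filed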;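 also: 0% = median of neutral control wells and 100% = median of positive control wells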
# NIH3T3 tox 2 – cytotoxicity in mouse NIH/3T3 fibroblasts; shares compounds with T cruzi growth-1; NIH/3T3 viability, CellTiter-Glo ATP luminescence, 90 h; inhibition, % at 24.9 µM; 56% of 5,600 active; AID 651744;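 active = mean loss of cell viability signal at or above a set limit, and enough replicates individually reaching it; inconclusive = meets only the mean limit or only the replicate share; inactive = meets neither condition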;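 also: 0% = median of neutral control wells and 100% = median of positive control wells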
# * = called active by the depositor; ? = inconclusive; . = no result shown; + = active, no number. This is a sample that favours compounds with a hit; in the whole collection about 5.8% have one here.
SMILES,GASC1 inh,Pf Dd2 growth,T cruzi growth-1,IDH1 R132H inh,T cruzi growth-2,T cruzi growth-3,3T3 cytotox,NIH3T3 tox 2
COc1cccc(C(=O)Nc2ccc3c(c2)OC[C@@H](C)N(CCc2ccccc2)C[C@H](C)[C@@H](OC)CN(C)C3=O)c1,-3,-2,110*,-1,110*,56,-19,-5
COc1cccc(C(=O)Nc2ccc3c(c2)OC[C@H](C)N(CCc2ccccc2)C[C@@H](C)[C@@H](OC)CN(C)C3=O)c1,-1,-35,119*,0,109*,62,13,-1
O=C(C[C@H]1CC[C@@H]2[C@H](COC[C@H](O)CN2Cc2nccs2)O1)NCc1ccccc1,1,0,52,.,.,.,.,.
O=C(CC1NCCNC1=O)Nc1ccc(F)cc1 (stereo not given),.,.,.,0,.,.,.,.
C[C@H]1CN([C@@H](C)CO)C(=O)c2cc(NC(=O)Nc3ccc(F)cc3)ccc2O[C@H]1CN(C)Cc1ccc(C(=O)O)cc1,3,-5,.,1,.,.,.,.
CO[C@H]1CN(C)C(=O)c2ccc(NC(=O)C3CCC3)cc2OC[C@H](C)N(Cc2ccncc2)C[C@H]1C,1,.,9,0,.,.,.,.
C[C@@H]1CCCCO[C@@H](CN(C)C(=O)Nc2cccc3ccccc23)[C@@H](C)CN([C@@H](C)CO)C(=O)c2cc(NS(=O)(=O)c3ccc(Cl)cc3)ccc2O1,0,-77,99*,.,103*,93,-3,4
C[C@H]1CN([C@@H](C)CO)C(=O)c2cc(/C=C/c3ccccc3)cnc2O[C@@H]1CN(C)Cc1ccc2c(c1)OCO2,0,-41,118*,0,108*,73,14,102*
O=C(C1CCCC1)N1CCCCN2[C@H](CO)[C@@H](c3ccc(C#CC4CC4)cc3)[C@@H]2C1,.,0,113*,.,99*,74,19,17
O=C(c1cccc(F)c1)N1CCCCN2[C@H](CO)[C@@H](c3ccc(-c4ccncc4)cc3)[C@H]2C1,1,17,67,.,.,.,.,.
C[C@H]1CN([C@@H](C)CO)C(=O)Cc2cc(NC(=O)CCCCCC(=O)Nc3ccccc3N)ccc2O[C@@H]1CN(C)C(=O)Nc1ccc(C(F)(F)F)cc1,0,-65,21,0,.,.,.,.
C[C@@H]1CN([C@@H](C)CO)C(=O)Cc2cc(NS(=O)(=O)c3ccc(Cl)cc3)ccc2O[C@H]1CN(C)Cc1ccc2c(c1)OCO2,1,-13,78,0,.,.,.,.
C[C@H]1CN([C@@H](C)CO)C(=O)Cc2cc(NC(=O)Cc3ccccc3)ccc2O[C@H]1CN(C)Cc1ccc(C(F)(F)F)cc1,0,6,105*,0,108*,67,14,104*
CN(C)CCCNC(=O)C[C@H]1CC[C@H](NS(=O)(=O)c2ccc(F)cc2)[C@@H](CO)O1,2,5,-16,0,.,.,.,.
CCCC#Cc1ccc2c(c1)O[C@H](CN(C)CC1CC1)[C@H](C)CN([C@H](C)CO)S2(=O)=O,1,-48,-12,-1,.,.,.,.
C[C@H](CO)N1C[C@H](C)[C@@H](CN(C)CC2CCCCC2)Oc2ccc(NC(=O)CCC(F)(F)F)cc2C1=O,.,12,?,.,46,-21,-7,7
COc1cccc(CN2CC3(CN(CC4CCOCC4)C3)c3c([nH]c4cc(OC)ccc34)[C@@H]2CO)c1,-1,-17,.,.,.,.,.,.
CN(C)CC(=O)N1CCCCN2[C@H](C1)[C@@H](c1ccc(/C=C/c3ccccc3)cc1)[C@@H]2CO,1,-2,-46,.,.,.,.,.
O=C(c1ccncc1)N1CC(=O)N2[C@H](C1)[C@H](c1ccc(-c3cccnc3)cc1)[C@@H]2CO,-1,2,.,.,.,.,.,.
C[C@H](CO)N1C[C@H](C)[C@H](CN(C)S(=O)(=O)c2ccccc2)Oc2ncc(C#CC(C)(C)O)cc2C1=O,1,5,.,-1,.,.,.,.
N#C[C@H]1[C@H](c2ccc(C#Cc3cccc(F)c3)cc2)[C@@H](CO)N1C(=O)C1CCCC1,0,-39,99*,.,94,102*,5,96*
CC(C)CC#Cc1cnc2c(c1)C(=O)N([C@H](C)CO)C[C@H](C)[C@H](CN(C)S(=O)(=O)c1cccs1)O2,-4,-36,41,1,.,.,.,.
Cc1cccc(S(=O)(=O)N2C[C@H]3[C@@H](c4ccccc42)[C@H](CO)N3CC2CCCC2)c1,2,-41,?,.,112*,72,7,?
C[C@@H]1CN([C@@H](C)CO)S(=O)(=O)c2ccc(-c3ccccc3)cc2O[C@@H]1CN(C)C(=O)C1CCCCC1,-1,-6,97*,.,103*,82,26,80*
C[C@@H]1CN([C@H](C)CO)S(=O)(=O)c2ccc(C#Cc3ccccn3)cc2O[C@H]1CN(C)Cc1ccccc1,-18,-26,106*,0,104*,79,19,99*
SMILES,GASC1 inh,Pf Dd2 growth,T cruzi growth-1,IDH1 R132H inh,T cruzi growth-2,T cruzi growth-3,3T3 cytotox,NIH3T3 tox 2
COCC(=O)N1C[C@@H](C)[C@@H](OC)CN(C)C(=O)c2ccc(NC(=O)c3ccc(F)cc3)cc2OC[C@H]1C,1,-29,-33,0,.,.,.,.
O=C(Nc1nccs1)[C@@H]1[C@@H](CO)[C@@H]2Cn3c(cccc3=O)[C@@H]2N1C(=O)C1CCC1,1,13,101*,.,1,-13,3,1
C[C@H]1CCCCO[C@@H](CN(C)C(=O)Nc2cccc3ccccc23)[C@@H](C)CN([C@@H](C)CO)C(=O)c2cc(NC(=O)Cc3ccccc3)ccc2O1,0,-92*,102*,3,115*,63,8,9
COc1ccccc1-c1ccc2c(c1)O[C@@H](CN(C)S(=O)(=O)c1ccc(C)cc1)[C@H](C)CN([C@H](C)CO)S2(=O)=O,-2,-84*,127*,0,105*,103*,30,45*
CO[C@H]1CN(C)C(=O)c2ccc(NC(=O)C3CC3)cc2OC[C@H](C)N(C(=O)NC(C)C)C[C@H]1C,0,.,.,0,.,.,.,.
C/C=C/c1ccc2c(c1)O[C@H](CN(C)C(=O)Nc1cccc(F)c1)[C@@H](C)CN([C@H](C)CO)S2(=O)=O,-2,-11,80,-2,.,.,.,.
COc1ccc(NC(=O)Nc2ccc3c(c2)C(=O)N([C@@H](C)CO)C[C@H](C)[C@@H](CN(C)S(=O)(=O)c2ccc(F)cc2)OCCCC[C@@H](C)O3)cc1,-1,?,74,.,.,.,.,.
O=C(Nc1ccccc1)N1CCCCN2[C@H](C1)[C@H](c1ccc(C#CC3CC3)cc1)[C@@H]2CO,0,-58,54,.,.,.,.,.
